For one molecule, Drug metabolism results are on record in ChEMBL document CHEMBL3526048, “In vitro metabolism of rivoglitazone, a novel peroxisome proliferator-activated receptor γ agonist, in rat, monkey, and human liver microsomes and freshly isolated hepatocytes” (Drug Metab Dispos, 2011).

The target in data set [1] is Cytochrome P450 2C19 (Homo sapiens, UniProt P33261). Nature of the data set: Activity of human CYP2C19 expressed in microsomes isolated from baculovirus infected insect cell assessed as enzyme-mediated 5-hydroxy-5-(4-((6-methoxy-1-methyl-1H-benzo[d]imidazol-2-yl)methoxy)benzyl)thiazolidine-2,4-dione formation at 20 uM after 2 hrs by radio-HPLC/LC-MS/MS analysis in presence of NADPH-generating system and NADPH-generating system/SAM. Format: ADME. The essentials: (§1)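 Baculovirus/insect-cell microsomes expressing single human CYPs, 1 mg/ml protein, with 50 mM potassium phosphate (pH 7.4) or 100 mM Tris-HCl (pH 7.5). NADPH-generating system: 2 mM NADP⁺, 20 mM glucose 6-phosphate, 2 units/ml G6PDH, 10 mM MgCl₂. [¹⁴C]rivoglitazone at 20 μM, 2 h at 37°C with shaking. Control used insect-cell control supersomes. Stopped with acetonitrile; supernatant concentrated under nitrogen; metabolites analysed by radio-HPLC, LC-MS and LC-MS/MS.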
Chain of Cytochrome P450 2C19 (P33261 whole entry): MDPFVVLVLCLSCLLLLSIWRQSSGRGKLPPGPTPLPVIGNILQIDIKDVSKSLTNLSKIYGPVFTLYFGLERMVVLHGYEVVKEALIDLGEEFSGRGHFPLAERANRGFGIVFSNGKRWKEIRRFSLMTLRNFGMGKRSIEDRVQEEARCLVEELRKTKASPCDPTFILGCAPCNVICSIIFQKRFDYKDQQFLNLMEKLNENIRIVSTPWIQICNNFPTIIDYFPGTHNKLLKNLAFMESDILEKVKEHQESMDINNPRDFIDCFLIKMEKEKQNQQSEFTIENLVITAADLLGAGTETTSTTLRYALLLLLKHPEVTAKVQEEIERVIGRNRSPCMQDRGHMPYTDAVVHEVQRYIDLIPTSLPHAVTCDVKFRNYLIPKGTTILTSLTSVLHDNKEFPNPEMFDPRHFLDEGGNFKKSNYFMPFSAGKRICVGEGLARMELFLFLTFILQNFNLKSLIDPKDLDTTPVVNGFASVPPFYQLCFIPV

The subject of data set [2] is Liver microsome. The experiment in a line: Drug metabolism in human liver microsomes assessed as formation of (2S,3S,4S,5R,6R)-3,4,5-trihydroxy-6-(5-(4-((6-methoxy-1-methyl-1H-benzo[d]imidazol-2-yl)methoxy)benzyl)-2,4-dioxothiazolidin-3-yl)tetrahydro-2H-pyran-2-carboxylic acid at 20 uM after 4 hrs by radio-HPLC/LC-MS/MS analysis in presence of UDPGA and UDPGA/SAM. Format: ADME. (In general: Microsomes from liver hold many membrane-bound enzymes, among them those of drug oxidation.)

In data set [3] the target is T1, Cytochrome P450 2C8 (Homo sapiens, UniProt P10632).
T1 sequence (P10632 whole entry): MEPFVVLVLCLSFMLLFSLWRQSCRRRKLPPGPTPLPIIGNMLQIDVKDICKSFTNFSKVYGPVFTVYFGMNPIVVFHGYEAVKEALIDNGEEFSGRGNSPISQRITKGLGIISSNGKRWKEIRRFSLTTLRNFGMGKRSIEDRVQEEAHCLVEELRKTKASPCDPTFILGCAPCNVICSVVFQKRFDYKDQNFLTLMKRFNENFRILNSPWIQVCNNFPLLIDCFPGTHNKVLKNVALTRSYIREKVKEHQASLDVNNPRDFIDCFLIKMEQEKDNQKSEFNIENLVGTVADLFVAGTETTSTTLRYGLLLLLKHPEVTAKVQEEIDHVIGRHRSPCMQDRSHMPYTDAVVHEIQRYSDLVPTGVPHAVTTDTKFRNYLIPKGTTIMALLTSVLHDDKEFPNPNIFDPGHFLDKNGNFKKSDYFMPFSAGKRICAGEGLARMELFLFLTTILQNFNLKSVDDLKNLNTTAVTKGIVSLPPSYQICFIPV
Nature of the data set: Activity of human CYP2C8 expressed in microsomes isolated from baculovirus infected insect cell assessed as enzyme-mediated 5-(4-((6-methoxy-1H-benzo[d]imidazol-2-yl)methoxy)benzyl)thiazolidine-2,4-dione formation at 20 uM after 2 hrs by radio-HPLC/LC-MS/MS analysis in presence of NADPH-generating system and NADPH-generating system/SAM. Format: ADME. The essentials: as §1

Data set [4] has as its target T1, Cytochrome P450 2C8. Nature of the data set: Activity of human CYP2C8 expressed in microsomes isolated from baculovirus infected insect cell assessed as enzyme-mediated (2S,3S,4S,5R,6R)-3,4,5-trihydroxy-6-(5-(4-((6-methoxy-1-methyl-1H-benzo[d]imidazol-2-yl)methoxy)benzyl)-2,4-dioxothiazolidin-3-yl)tetrahydro-2H-pyran-2-carboxylic acid formation at 20 uM after 2 hrs by radio-HPLC/LC-MS/MS analysis in presence of UDPGA and UDPGA/SAM. In kind it is ADME.

For data set [5], the target named is T2, UDP-glucuronosyltransferase 1A4 (Homo sapiens, UniProt P22310).
T2 sequence (P22310 whole entry): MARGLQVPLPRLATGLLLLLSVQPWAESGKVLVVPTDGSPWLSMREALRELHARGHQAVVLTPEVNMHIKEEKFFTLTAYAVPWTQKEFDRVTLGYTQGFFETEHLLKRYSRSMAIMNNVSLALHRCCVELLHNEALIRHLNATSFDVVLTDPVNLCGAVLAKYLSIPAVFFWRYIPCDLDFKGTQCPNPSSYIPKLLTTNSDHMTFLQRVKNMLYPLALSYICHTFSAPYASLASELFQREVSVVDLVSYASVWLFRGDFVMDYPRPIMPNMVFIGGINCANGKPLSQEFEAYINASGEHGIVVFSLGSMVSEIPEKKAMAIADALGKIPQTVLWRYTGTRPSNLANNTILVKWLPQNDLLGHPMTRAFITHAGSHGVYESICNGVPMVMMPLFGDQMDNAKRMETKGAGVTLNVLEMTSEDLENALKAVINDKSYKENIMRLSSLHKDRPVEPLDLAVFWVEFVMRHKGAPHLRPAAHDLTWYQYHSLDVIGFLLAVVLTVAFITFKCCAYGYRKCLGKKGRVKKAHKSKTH
Nature of the data set: Activity of human UGT1A4 expressed in microsomes isolated from baculovirus infected insect cell assessed as enzyme-mediated (2S,3S,4S,5R,6R)-3,4,5-trihydroxy-6-(5-(4-((6-methoxy-1-methyl-1H-benzo[d]imidazol-2-yl)methoxy)benzyl)-2,4-dioxothiazolidin-3-yl)tetrahydro-2H-pyran-2-carboxylic acid formation at 20 uM after 4 hrs by radio-HPLC/LC-MS/MS analysis in presence of UDPGA. Format: ADME.

Data set [6] addresses T3, Cytochrome P450 1A2 (Homo sapiens, UniProt P05177).
T3 sequence (P05177 whole entry): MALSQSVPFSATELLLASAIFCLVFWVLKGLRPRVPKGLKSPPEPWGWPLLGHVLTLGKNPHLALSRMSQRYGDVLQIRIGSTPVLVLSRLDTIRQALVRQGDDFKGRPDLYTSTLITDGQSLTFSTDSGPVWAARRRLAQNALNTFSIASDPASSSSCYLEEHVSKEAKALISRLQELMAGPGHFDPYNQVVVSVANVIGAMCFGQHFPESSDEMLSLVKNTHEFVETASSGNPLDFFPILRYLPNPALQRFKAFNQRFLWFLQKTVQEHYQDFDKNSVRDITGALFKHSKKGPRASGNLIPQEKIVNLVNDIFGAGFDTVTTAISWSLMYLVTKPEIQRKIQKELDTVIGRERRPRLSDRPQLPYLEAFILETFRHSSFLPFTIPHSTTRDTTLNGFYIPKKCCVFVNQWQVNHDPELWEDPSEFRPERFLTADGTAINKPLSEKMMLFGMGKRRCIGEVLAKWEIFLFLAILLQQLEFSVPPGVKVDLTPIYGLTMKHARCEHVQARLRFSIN
Nature of the data set: Activity of human CYP1A2 expressed in microsomes isolated from baculovirus infected insect cell assessed as enzyme-mediated 2-mercapto-3-(4-((6-methoxy-1-methyl-1H-benzo[d]imidazol-2-yl)methoxy)phenyl)propanamide formation at 20 uM after 2 hrs by radio-HPLC/LC-MS/MS analysis in presence of NADPH-generating system and NADPH-generating system/SAM. Format: ADME. The method, boiled down: as §1

Data set [7] is described as follows: Drug metabolism in monkey hepatocytes assessed as formation of 2-amino-3-((1-carboxy-2-(4-((6-methoxy-1-methyl-1H-benzo[d]imidazol-2-yl)methoxy)phenyl)ethyl)disulfanyl)propanoic acid at 30 uM after 3 hrs by radio-HPLC/LC-MS/MS analysis. The settings on record: cynomolgus monkey.

Molecules are shown by their SMILES.

For `COc1ccc2nc(COc3ccc(C[14CH]4SC(=O)NC4=O)cc3)n(C)c2c1.Cl` (racemic), the Drug metabolism result in data set [1] is on record as “metabolite_detected”; in data set [2], “metabolite_detected”; in data set [3], “metabolite_detected”; in data set [4], “metabolite_not_detected”; in data set [5], “metabolite_not_detected”; in data set [6], “metabolite_detected”. In data set [7], the Drug metabolism entry is “metabolite_not_detected”.
